Activity calls are given as the source filed them. The calls are words filed in the database; no cut-off is given here.
Key:
RAW264.7 [1] = assay: Anti-inflammatory activity in mouse RAW264.7 cells assessed as inhibition of LPS-induced nitric oxide production preincubated for 3 hrs followed by LPS-stimulation and measured after 24 hrs by Griess assay; format: functional, cell-based
In short: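 Mouse macrophage RAW264.7 cells (ATCC) grown in DMEM with 10% FBS and penicillin/streptomycin at 37 °C, 5% CO2. Seeded at 5000 cells/well and cultured overnight. Medium replaced with compound-containing medium (0−100 μM) for 3 h, then 1 μg/mL LPS added for 24 h. Supernatant mixed 1:1 with Griess reagent for 10 min at room temperature, absorbance read at 540 nm. Nitrite quantified from a standard curve; IC50 taken from inhibition rates across a concentration gradient.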

RAW264.7 [2] = assay: Cytotoxicity against mouse RAW264.7 cells assessed as reduction in cell viability after 24 hrs by CCK8 assay; format: cell-based; conditions: RAW264.7, 24 h
In short: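 RAW264.7 macrophages cultured in DMEM with 10% FBS and penicillin/streptomycin at 37 °C, 5% CO2. Cells exposed to compound for 24 h. Viability measured by CCK8 kit following the manufacturer's instructions.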

RAW264.7 [3] = assay: Anti-inflammatory activity in mouse RAW264.7 cells assessed as inhibition of LPS-induced IL1beta production preincubated for 3 hrs followed by LPS-stimulation and measured after 24 hrs by ELISA; format: functional, cell-based
In short: (§1)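 Cells were pretreated with compound at 2.5, 5 or 10 μM for 3 h, then stimulated with 1 μg/mL LPS for 24 h. IL-1β and IL-6 were quantified in collected supernatants by commercial ELISA kits. Significance was assessed against unstimulated, untreated control.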

RAW264.7 [4] = assay: Anti-inflammatory activity in mouse RAW264.7 cells assessed as inhibition of LPS-induced IL-6 production preincubated for 3 hrs followed by LPS-stimulation and measured after 24 hrs by ELISA; format: functional, cell-based; in short: as §1
[5] = biological target: T1, NF-kappa-B inhibitor alpha (Mus musculus) (UniProt Q9Z1E3); assay: Inhibition of LPS-induced IkappaBalpha phosphorylation in mouse RAW264.7 cells at 10 uM preincubated for 3 hrs followed by LPS-stimulation and measured by Western blot analysis; format: cell-based
T1 sequence (whole entry): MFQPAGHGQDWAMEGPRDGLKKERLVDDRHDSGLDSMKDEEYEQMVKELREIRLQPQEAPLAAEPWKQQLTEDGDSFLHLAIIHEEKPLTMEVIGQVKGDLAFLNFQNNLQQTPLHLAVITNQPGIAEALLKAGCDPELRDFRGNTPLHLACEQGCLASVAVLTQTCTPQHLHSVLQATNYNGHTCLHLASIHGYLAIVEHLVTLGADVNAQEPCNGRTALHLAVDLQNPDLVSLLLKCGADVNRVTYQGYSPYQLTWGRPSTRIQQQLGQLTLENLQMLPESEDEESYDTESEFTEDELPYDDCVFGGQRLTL
In short: (§2)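 Cells were pretreated with compound for 3 h before LPS addition. Equal protein by BCA went onto 10% SDS-PAGE and nitrocellulose, probed for iNOS, NF-κB, IκBα and p-IκBα with chemiluminescence detection.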

RAW264.7 [6] = assay: Cytotoxicity against mouse RAW264.7 cells assessed as reduction in cell viability at 100 uM after 24 hrs by CCK8 assay; format: cell-based; conditions: raw264.7, 24 h
In short: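 Cells were exposed to compound across 0–100 range for 24 h. Viability was then measured by CCK8 assay on the well supernatant, following kit instructions. Comparison was made with cells given 0 μM compound.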

[7] = biological target: T1, NF-kappa-B inhibitor alpha (Mus musculus); assay: Inhibition of IkappaBalpha phosphorylation in LPS-stimulated mouse RAW264.7 cells assessed as reduction in NF-kappaB p65 nuclear translocation at 5 to 10 uM pretreated for 2 hrs followed by LPS-stimulation measured after 12 hrs by DAPI staining based immunofluorescence assay; format: cell-based
In short: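 Cells at 70% confluence were pretreated with DMSO, given 5 or 10 μM compound for 2 h, then activated with 1 μg/mL LPS for 12 h. Cells were fixed in 4% paraformaldehyde, permeabilized with 0.25% Triton X-100 and blocked with 5% BSA. Staining used P65 antibody (1:1000, 4 °C overnight), AlexaFluor488 secondary (1:500, 1 h) and DAPI for nuclei.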

[8] = biological target: T1, NF-kappa-B inhibitor alpha (Mus musculus); assay: Inhibition of IkappaBalpha phosphorylation in LPS-induced mouse RAW264.7 cells assessed as reduction in NFkappaB expression preincubated for 3 hrs followed by LPS-stimulation and measured by Western blot analysis; format: cell-based; in short: as §2
[9] = biological target: T1, NF-kappa-B inhibitor alpha (Mus musculus); assay: Inhibition of IkappaBalpha phosphorylation in LPS-stimulated mouse RAW264.7 cells assessed as reduction in iNOS expression preincubated for 3 hrs followed by LPS-stimulation and measured by Western blot analysis; format: cell-based; in short: as §2

**Q.** How did the IC50 (RAW264.7 [1]) turn out when `C[C@@H]1C[C@H]2[C@@H]3CCC4=CC(=O)C=C[C@]4(C)[C@@]3(F)[C@@H](O)C[C@]2(C)[C@@]1(O)C(=O)CO` [DEXAMETHASONE] was run?
**A.** Its IC50 is 7.9 µM.

**Q.** With `C=C1[C@@H](OC(=O)c2ccccc2)C[C@H]2[C@@H](/C=C(\C)C(=O)[C@@]3(OC(C)=O)C[C@H](C)[C@H](OC(=O)c4ccccc4)[C@@H]3[C@H]1OC(C)=O)C2(C)C` as the compound, how does the IC50 (RAW264.7 [2]) read?
**A.** Its IC50 is greater than 50 µM.

**Q.** And the IC50 (RAW264.7 [1])?
**A.** The IC50 was greater than 100 µM.

**Q.** Which results are given for `C=C1[C@H](OC(C)=O)C[C@H]2[C@@H](/C=C(\C)C(=O)[C@@]3(OC(C)=O)C[C@H](C)[C@H](OC(=O)c4ccccc4)[C@@H]3[C@H]1O)C2(C)C`?
**A.** IC50 (RAW264.7 [2]): > 50 µM; IC50 (RAW264.7 [1]): 4 µM

**Q.** What does the source list for `C=C1[C@@H](OC(=O)c2ccccc2)C[C@H]2[C@@H](/C=C(\C)C(=O)[C@@]3(O)C[C@H](C)[C@H](OC(=O)c4ccccc4)[C@@H]3[C@H]1OC(C)=O)C2(C)C`?
**A.** IC50 (RAW264.7 [2]): > 50 µM; IC50 (RAW264.7 [1]): 15.2 µM

**Q.** Which results are given for `C=C1[C@@H](OC(=O)c2cccnc2)C[C@H]2[C@@H](/C=C(\C)C(=O)[C@@]3(OC(C)=O)C[C@H](C)[C@H](OC(=O)c4ccccc4)[C@@H]3[C@H]1OC(C)=O)C2(C)C`?
**A.** IC50 (RAW264.7 [2]): > 50 µM; IC50 (RAW264.7 [1]): 2.6 µM

**Q.** Which results are given for `CC(=O)O[C@]12C[C@H](C)[C@H](O)[C@@H]1[C@H]1O[C@]1(C)CC[C@H]1[C@H](/C=C(\C)C2=O)C1(C)C`?
**A.** IC50 (RAW264.7 [2]): > 50 µM; IC50 (RAW264.7 [1]): > 100 µM

**Q.** With `CCCCCC(=O)O[C@H]1[C@@H](C)C[C@]2(OC(C)=O)C(=O)/C(C)=C/[C@@H]3[C@H](CC/C(CO)=C\[C@@H]12)C3(C)C` as the compound, how does the IC50 (RAW264.7 [2]) read?
**A.** The IC50 was greater than 50 µM.

**Q.** What about the IC50 (RAW264.7 [1]) of the same compound?
**A.** Its IC50 is 9.3 µM.

**Q.** How did the inhibition (RAW264.7 [3]) turn out when `C=C1CC[C@H]2[C@@H](/C=C(\C)C(=O)[C@@]3(OC(C)=O)C[C@H](C)[C@H](OC(=O)/C=C/c4ccccc4)[C@@H]3[C@H]1O)C2(C)C` was run?
**A.** The inhibition was “Dose-dependent effect”.

**Q.** And the inhibition (RAW264.7 [4])?
**A.** The inhibition was “Dose-dependent effect”.

**Q.** And the inhibition [5]?
**A.** Its inhibition is “Active”.

**Q.** What about the IC50 (RAW264.7 [2]) of the same compound?
**A.** The IC50 was greater than 50 µM.

**Q.** What about the IC50 (RAW264.7 [1]) of the same compound?
**A.** The IC50 was 3 µM.

**Q.** What about the Activity (RAW264.7 [6]) of the same compound?
**A.** The Activity was “Toxic”.

**Q.** What about the inhibition [7] of the same compound?
**A.** The inhibition was “Active”.

**Q.** And the inhibition [8]?
**A.** The inhibition was “Dose-dependent effect”.

**Q.** What about the inhibition [9] of the same compound?
**A.** Its inhibition is “Dose-dependent effect”.

**Q.** Which results are given for `CC(=O)OC/C1=C\C[C@H]2[C@@H](/C=C(\C)C(=O)[C@@]3(O)C[C@H](C)[C@H](OC(=O)c4ccccc4)[C@@H]3[C@H]1OC(C)=O)C2(C)C`?
**A.** IC50 (RAW264.7 [2]): > 50 µM; IC50 (RAW264.7 [1]): > 100 µM

**Q.** With `CC(=O)OC/C1=C/[C@@H]2[C@@H](O)[C@@H](C)C[C@]2(OC(C)=O)C(=O)/C(C)=C/[C@@H]2[C@H](CC1)C2(C)C` as the compound, how does the IC50 (RAW264.7 [2]) read?
**A.** Its IC50 is greater than 50 µM.

**Q.** And the IC50 (RAW264.7 [1])?
**A.** The IC50 was greater than 50 µM.

**Q.** With `CC(=O)O[C@]12C[C@H](C)[C@H](OC(=O)Cc3ccccc3)[C@@H]1/C=C(/CO)CC[C@H]1[C@@H](/C=C(\C)C2=O)C1(C)C` as the compound, how does the IC50 (RAW264.7 [2]) read?
**A.** Its IC50 is greater than 50 µM.

**Q.** And the IC50 (RAW264.7 [1])?
**A.** Its IC50 is greater than 100 µM.

**Q.** With `CC(=O)O[C@]12C[C@H](C)[C@H](OC(=O)/C=C/c3ccccc3)[C@@H]1/C=C(/CO)CC[C@H]1[C@@H](/C=C(\C)C2=O)C1(C)C` as the compound, how does the IC50 (RAW264.7 [2]) read?
**A.** Its IC50 is greater than 50 µM.

**Q.** What about the IC50 (RAW264.7 [1]) of the same compound?
**A.** The IC50 was 26 µM.

**Q.** `C=C1[C@H](O)C[C@H]2[C@@H](/C=C(\C)C(=O)[C@@]3(OC(C)=O)C[C@H](C)[C@H](OC(=O)c4ccccc4)[C@@H]3[C@H]1OC(C)=O)C2(C)C` was tested. Which IC50 (RAW264.7 [2]) did it give?
**A.** The IC50 was greater than 50 µM.

**Q.** And the IC50 (RAW264.7 [1])?
**A.** The IC50 was 5 µM.

**Q.** What does the source list for `C=C1CC[C@H]2[C@@H](/C=C(\C)C(=O)[C@@]3(OC(C)=O)C[C@H](C)[C@H](OC(=O)c4ccccc4)[C@@H]3[C@H]1OC(C)=O)C2(C)C`?
**A.** IC50 (RAW264.7 [2]): > 50 µM; IC50 (RAW264.7 [1]): 8.3 µM

**Q.** Which IC50 (RAW264.7 [2]) does the source give for `CC(=O)OC/C1=C/[C@H]2[C@@H](OC(=O)[C@H](O)c3ccccc3)[C@@H](C)C[C@]2(OC(C)=O)C(=O)/C(C)=C/[C@@H]2[C@H](CC1)C2(C)C` here?
**A.** Its IC50 is greater than 50 µM.

**Q.** What about the IC50 (RAW264.7 [1]) of the same compound?
**A.** The IC50 was greater than 50 µM.

**Q.** Which IC50 (RAW264.7 [2]) does the source give for `CC(=O)O[C@@H]1[C@H]2[C@@H](OC(=O)Cc3ccccc3)[C@@H](C)C[C@]2(OC(C)=O)C(=O)/C(C)=C/[C@@H]2[C@H](CC[C@]13CO3)C2(C)C` here?
**A.** Its IC50 is greater than 50 µM.

**Q.** And the IC50 (RAW264.7 [1])?
**A.** The IC50 was 9.9 µM.

**Q.** With `C=C1CC[C@H]2[C@@H](/C=C(\C)C(=O)[C@@]3(OC(C)=O)C[C@H](C)[C@H](OC(=O)c4cccnc4)[C@@H]3[C@H]1OC(C)=O)C2(C)C` as the compound, how does the IC50 (RAW264.7 [2]) read?
**A.** Its IC50 is greater than 50 µM.

**Q.** And the IC50 (RAW264.7 [1])?
**A.** Its IC50 is 100 µM.

Reference: ChEMBL document CHEMBL4480428, “Anti-inflammatory Lathyrane Diterpenoids from Euphorbia lathyris” (J Nat Prod, 2019)
